The source of these data is PubChem BioAssay AID504382 (The Scripps Research Institute Molecular Screening Center, 2011).

The structures appear in SMILES notation. The whole screen tested about 2,500 compounds, of which about 460 (18%) were called active. Not all results are given here. A number with no mark means an inactive call.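 How the source made its calls: active means mean activation above a cutoff of low control average plus 3 SD from the earlier screen (cut at about 12% in these data); inactive means the rest.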

This assay is described as follows: compound fluorescence interference without thin filaments, confirmation, artefact control for cardiac RTF calcium sensitizer project, biochemical (AID 504382). The conditions noted are these: IANBD fluorescence interference counterscreen, buffer, EC20 Ca2+; at 7.2 µM; hits give high values; scaled: EC20 calcium 0, EC100 calcium 100. In outline: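 Medium: MOPS/KCl/MgCl2/EGTA/NTA/DTT buffer, pH 7.2 | Reagent: EC20 calcium, 0.472 mM | Compound dosing: 7.2 µM single dose | Times: 15 min compound exposure at 25 °C | Signal: Fluorescence, 480/540 nm | Measure: Interference relative to controls | Repeats: Triplicate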
In general terms: Counterscreens check selectivity or assay interference.
With `Cc1ccc(N2C(=O)c3cccc4c(N)ccc(c34)C2=O)c2cccnc12`, the fluorescence artifact activation is 0.51%.
Regarding `CC(=O)c1ccc2c(c1)c(C#N)c1ccccc1[n+]2[O-]`, the fluorescence artifact activation was 57.1% (active).
The same measure for `CN1CCN(CCOc2ccc(Cc3ccccc3)cc2)CC1`: 0.23%; for `Fc1ccc(OCc2nnc(SCCN3CCOCC3)o2)cc1`: -0.06%.
The same measure for `CC(=O)c1ccc(S(=O)(=O)Nc2ccc(C(=O)N3CCC3)cc2)cc1`: 0.27%; for `Cc1cccc(NC(=O)c2ccc(C(=O)c3ccccc3)cc2)n1`: 1.13%; for `FC(F)(F)c1ccc(-c2nc(=S)[nH][nH]2)cc1`: -0.01%.
The same measure for `CCC(C)(C)NC(=O)C(c1ccc(F)cc1)N(Cc1ccco1)C(=O)c1cnccn1` (stereo not given): 18.7% (active).
As for `CN1C(=O)/C(=C/C=C2\SCCN2C)OC1=S`, the fluorescence artifact activation is 1.7%.
The same measure for `CCOC(=O)/C(=C/C1=CC(=C/N(C)C)/C(=O)O1)C(C)=O`: 22.1% (active); for `CCCCC1OC2(C)OC(=N)C1(C#N)C(C#N)(C#N)C2c1ccccc1` (stereo not given): 0.23%; for `O=C(CN1C(=O)c2ccccc2C1=O)NCc1ccc(N2CCOCC2)cc1`: 1.1%.
In the case of `CCOC(=O)C(CCCCCCC(NC(C)=O)(C(=O)OCC)C(=O)OCC)(NC(C)=O)C(=O)OCC`, the fluorescence artifact activation is -0.02%.
`COc1ccccc1N1C(C)=CC(=C(C#N)c2nc3ccccc3s2)C=C1C`: the fluorescence artifact activation was 0.18%.
As to `C=CCOc1ccc(C2OC34CCCCC3C(C#N)(C#N)C2(C#N)C(=N)O4)cc1` (stereo not given), the fluorescence artifact activation is 0.84%.
The same measure for `O=C(c1ccccc1)[C@@H]1[C@@H]2C(=O)N(c3ccc(F)cc3)C(=O)[C@@H]2C2CCCN21` (stereo not given in full): 1.82%; for `COc1ccc(N=C(N)N=C(N)N)c(OC)c1`: 0%.
The same measure for `Nc1c(S(=O)(=O)c2ccccc2)c2nc3ccccc3nc2n1Cc1ccco1`: 22.8% (active); for `CCOc1ccc(N(C)c2ccc(/C=C3/SC(=S)NC3=O)cc2)cc1`: 0.1%.
`O=[N+]([O-])c1ccc(N(c2ccccc2)c2ccccc2)cc1`: the fluorescence artifact activation was 2.48%.
With `O=C(NCc1cccc(F)c1)c1cccc2c1C(=O)c1ccc(N3CCC(Cc4ccccc4)CC3)cc1S2(=O)=O`, the fluorescence artifact activation was 3.97%.
The same measure for `COc1ccccc1NCC(=O)NC(=O)NC1CCCCC1`: 0.02%.
`CCOC(=O)c1sc(N)c(C#N)c1COC(=O)CNC(=O)c1ccccc1`: the fluorescence artifact activation is -0.01%.
The same measure for `Cc1ccc(S(=O)(=O)N2CCOCC2)cc1NC(=O)CSc1nccn1C`: 0.07%.
As to `N#C/C(=C/c1ccc(N2CCOCC2)o1)C(=O)NC1CCCCC1`, the fluorescence artifact activation is -0.06%.
The same measure for `CCOC(=O)c1c(NC(=S)N2CCN(C)CC2)sc2c1CCN(C(=O)OCC)C2`: 1.28%.
On to `COc1cc2c3nnc(-c4ccc(F)cc4)c-3cn(Cc3cccc(F)c3)c2cc1OC`, for which the fluorescence artifact activation was 124% (active).
The same measure for `CCCOc1ccc(-c2nn(-c3ccccc3)cc2/C=C2\SC(N)=NC2=O)cc1`: 0.02%; for `O=C(NCCc1ccccc1)c1ccc(Cl)nc1`: 5.54%.
The same measure for `COc1ccc(OC)c(/C=C2/Sc3ccccc3C2=O)c1`: 0.05%; for `CN(C)NC(=O)c1ccc([N+](=O)[O-])s1`: 7.24%.
The same measure for `CSc1nc2c(c(=O)[nH]c(=O)n2C)n1CCCc1ccccc1`: 0.1%; for `COc1ccc(C2OC34CCCCC3C(C#N)(C#N)C2(C#N)C(=N)O4)cc1` (stereo not given): 0.16%; for `Cn1cccc1/C=C1/SC(=S)N(CC(=O)O)C1=O`: 52.3% (active).
For `COc1ccc(/C=C2\Oc3cc(OCC(N)=O)ccc3C2=O)cc1OC`, the fluorescence artifact activation is 0.06%.
The same measure for `COc1c(Cl)ccc(Cl)c1C(=O)NCc1ccco1`: 0.03%; for `CC(C)(C)NC(=O)[C@@H]1CN(Cc2cccnc2)CCN1C[C@@H](O)C[C@@H](Cc1ccccc1)C(=O)N[C@H]1c2ccccc2C[C@H]1O`: 54.1% (active).
Take `NS(=O)(=O)c1cccc(NC(=O)CCc2ccc(S(=O)(=O)N3CCOCC3)cc2)c1`: the fluorescence artifact activation is 31.3% (active).
The same measure for `CN(C)c1ccc(/C=C2\SC(=O)N(CC(O)Cn3c4ccccc4c4ccccc43)C2=O)cc1` (stereo not given): 5.59%; for `O=C(COc1ccccc1Cl)N1CCN(c2ccccn2)CC1`: 0.24%.
In the case of `CCCCCOc1ccc(CN2CCOCC2)cc1Cl`, the fluorescence artifact activation is 25.8% (active).
The same measure for `Cc1cc(C)n(CC(O)COc2ccccc2)n1` (stereo not given): 0.59%.
The same measure for `O=C(CN1C(=O)NC2(CCCCC2)C1=O)Nc1ccccc1Cl`: 0.05%; for `N#CCC(=O)N/N=C/c1ccc(N2N=C(c3ccccc3)CC2c2ccccc2)cc1` (stereo not given): -0.02%.
The same measure for `Cc1ccc(C)c(NC(=O)CCN2CCOCC2)c1`: -0.02%; for `N#CC(C(=O)NCc1ccccc1)c1nc2ccccc2nc1N1CCCC1` (stereo not given): -0.08%.
Take `COc1ccc(-[n+]2c(C)cc(/C=C3\Sc4ccccc4N3C)cc2C)cc1`: the fluorescence artifact activation is 50.7% (active).
The same measure for `COc1cc(NC(=O)CSc2ccccc2)c(C(=O)O)cc1OC`: 3.35%.
The same measure for `CCC(=O)Nc1ccc(NC(=S)NC(=O)c2oc3ccccc3c2C)cc1`: 0.25%; for `O=C(O)c1ccccc1/C=N/NC(=S)NC1CCCCC1`: 0.11%; for `CC1(C)C2CCC(C2)C1(C)N=C1OC(CCl)CS1` (stereo not given): 1.52%.
The same measure for `CCOc1ccc(CCNC(=O)C2CCCN(S(=O)(=O)N3CCOCC3)C2)cc1OCC` (stereo not given): -0.05%.
As to `COc1cc(N2CCCC2)c(OC)cc1/C=C(/C#N)c1cccc(Br)c1`, the fluorescence artifact activation was -0.03%.
`COc1ccccc1/C=C/C=C1\Oc2c(ccc(O)c2CN(C)C)C1=O`: the fluorescence artifact activation was 5.64%.
Regarding `COc1ccc(OC)c(/C=N/N=C(\N)c2nonc2N)c1`, the fluorescence artifact activation was 9.14%.
The same measure for `CCN(CC)C(=S)SCC(=O)c1c(C)[nH]c2ccccc12`: 7.38%; for `CN(C)c1ccc(/C=C2\C(=N)N3N=C(CC(=O)N4CCCCC4)SC3=NC2=O)cc1`: 11.2%; for `O=c1oc2cc(O)ccc2cc1-c1nc2c(s1)CCc1ccccc1-2`: 0.02%.
The same measure for `Cn1cc(/C=C2\SC(=S)N(NC(=O)c3cccc(Cl)c3)C2=O)c2ccccc21`: 17% (active); for `CCCC(CCC(=O)Nc1ccc(S(N)(=O)=O)cc1)C(=O)O` (stereo not given): 0.96%; for `Cn1nnnc1SCCOc1ccc(C#N)cc1`: -0.03%.
The same measure for `COC(=O)CCc1c(C)c(C(=O)c2cc(F)c(F)c(F)c2F)c2ccccn12`: -0.04%; for `COc1ccc(-c2cc(C(F)(F)F)nc(S(=O)(=O)CCCC(=O)Nc3cc(C)on3)n2)cc1OC`: 3.3%.
Turning to `CCOC(=O)NC1(C(F)(F)F)C(=O)NC(C)=C1C(=O)OC` (stereo not given), the fluorescence artifact activation was 5.24%.
As to `Oc1ccc2ccccc2c1C=NCc1cn2ccsc2n1`, the fluorescence artifact activation is -0.01%.
The same measure for `CC1(C)CC2(CCCN(C(=S)Nc3ccccc3)C2)CCO1` (stereo not given): 0.12%; for `CC(=O)Oc1ccc(NC(=O)Cc2ccccc2)c(C(=O)O)c1`: 4.96%; for `COc1ccc(N=Cc2sc(O)c3ccccc23)cc1`: 27.5% (active).
The same measure for `N=c1n(Cc2ccccc2)c2ccccc2n1CC(O)c1ccco1` (stereo not given): 7.18%; for `CCN(CC)c1ccc(/C=C2\SC(N)=NC2=O)cc1`: 18.7% (active).
On to `O=C(COC(=O)Cn1cnc2ccccc21)Nc1cccc2c1C(=O)c1ccccc1C2=O`, for which the fluorescence artifact activation was 5.29%.
The same measure for `CC1CCC(C(C)C)C(OC(=O)Cn2c(-c3ccccc3)[n+](C)c3ccccc32)C1` (stereo not given): 0%; for `CCCCCn1nc(-c2ccccc2)c2nc3ccccc3nc21`: 20.1% (active).
Take `N#C/C(=C\c1ccc(N2CCCCC2)o1)C(=O)Nc1cccc(Br)c1`: the fluorescence artifact activation is 1.73%.
The same measure for `CCCCCCn1c(=O)[nH]c2nc3cc(N)c(C)cc3nc2c1=O`: 45.6% (active); for `COc1ccc2cc(CN(CC3CCCO3)C(=S)NCc3ccco3)c(=O)[nH]c2c1` (stereo not given): 0.1%.
In the case of `COc1cccc2c1C(=O)c1c(O)c3c(c(O)c1C2=O)CC(O)(C(=O)CO)CC3OC1CC(N(C)C)C(O)C(C)O1` (stereo not given), the fluorescence artifact activation was 40.5% (active).
The same measure for `O=C(NC(=S)Nc1ccc2oc(=O)ccc2c1)c1ccco1`: 33.8% (active); for `CC(=O)c1nnn(-c2nc(N3CCCC3)nc(N(c3ccccc3)c3ccccc3)n2)c1C`: 0.23%; for `CCOc1cc(/C=C2\NC(=O)NC2=O)cc([N+](=O)[O-])c1O`: 0.01%.
Take `CCN(CC)c1ccc2oc(=O)c(C)nc2c1`: the fluorescence artifact activation was 124% (active).
In the case of `CCOc1ccc(CCNC(=O)c2ccc(CNS(=O)(=O)c3ccccc3)cc2)cc1OCC`, the fluorescence artifact activation is 0.06%.
The same measure for `COCCn1c(=O)c2ccccc2c2ccccc2c1=O`: 17.2% (active).
For the molecule `COc1cccc(/C(O)=C/c2nc3ccc(C(=O)NCCc4ccc(Cl)cc4)cc3[nH]c2=O)c1`, the fluorescence artifact activation was 0.43%.
Turning to `CC(C)CC[n+]1ccccc1/C=C/c1ccc(N(C)C)cc1`, the fluorescence artifact activation is -0.07%.
The same measure for `CCOc1ccc(NC(=O)c2cccc(OC(=S)N3CCOCC3)c2)cc1`: 0%.
Regarding `Cc1cc(NS(C)(=O)=O)c(=O)n(Cc2cccc(F)c2)c1`, the fluorescence artifact activation is 0.35%.
In the case of `Cc1ccc(N2C3=C(C(=O)CC(C)(C)C3)C(c3cn(C)nc3C)C3=C2CC(C)(C)CC3=O)cc1`, the fluorescence artifact activation is 8.85%.
The same measure for `Cc1c(C(=O)NC2CC2)oc2ccccc12`: 0.04%; for `CCC1(CC)C(=O)Nc2ccccc21`: -0.02%.
Take `CCOc1ccc(C(=O)NCC(=O)Nc2ncccc2C)cc1OCC`: the fluorescence artifact activation was 1.27%.
Turning to `O=C(O)C(c1ccccc1)N1C(=O)/C(=C\c2ccc(-c3ccc(Br)cc3)o2)SC1=S` (stereo not given), the fluorescence artifact activation was 68.3% (active).
The same measure for `COc1cccc(CN2CCNC(=O)C2CC(=O)N(C)Cc2cnccn2)c1OC` (stereo not given): 0.09%; for `Cc1ccc2nc3nc(NCC4CCCO4)c(C(=O)NC4CCCC4)cc3c(=O)n2c1` (stereo not given): 0.12%; for `CCOC(=O)c1[nH]c2ccc(OCC)cc2c1CCCN1C(=O)c2ccccc2C1=O`: 87.1% (active).
